Source: ChEMBL document CHEMBL5346913, “C-glycosides analogues of the okadaic acid central fragment exert neuroprotection via restoration of PP2A-phosphatase activity: A rational design of potential drugs for Alzheimer's disease targeting tauopathies” (Eur J Med Chem, 2023)
Activity calls are given as the source filed them. No cut-off for these calls is given here.

Tests used:
SH-SY5Y [1] = assay: Neuroprotective activity against okadaic acid-induced cytotoxicity in human SH-SY5Y cells assessed as protection against cell death at 1 uM incubated for 24 hrs by MTT assay relative to control; type: functional
Outline: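 SH-SY5Y cells were pre-incubated 24 h with compound at 1 μM, then co-incubated with okadaic acid 20 nM for 20 h. Viability was read by MTT reduction. Results are % protection relative to okadaic acid-treated cells without compound, as mean ± SEM of at least 4 independent experiments.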

SH-SY5Y [2] = assay: Neuroprotective activity against cytostatin-induced cytotoxicity in human SH-SY5Y cells assessed as protection against cell death at 1 uM […] by MTT assay relative to control; type: functional
Cortical neurone = assay: Neuroprotective activity against glutamate-induced excitotoxicity in rat cortical neurons assessed as protection against cell damage at 1 uM preincubated with compound for 24 hrs followed by glutamate addition and measured after 20 hrs by MTT assay relative to control; type: functional; conditions: time 44 hrs
SH-SY5Y [3] = assay: Neuroprotective activity against rotenone/oligomycin-induced oxidative stress in human SH-SY5Y cells assessed as protection against cell death at 1 uM incubated for 20 to 24 hrs by MTT assay relative to control; conditions: time 20-24 hrs
SH-SY5Y [4] = assay: Activation of PP2A in human SH-SY5Y cells assessed as restoration of okadaic acid-induced phosphatase activity inhibition at 1 uM preincubated with compound for 24 hrs followed by okadaic acid addition and measured after 18 hrs by pNPP method; type: cell-based; conditions: time 42.0 hrs
Outline: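 SH-SY5Y cells (MEM/F12, 10% FBS, 70000 cells/well) preincubated 24 h with compound, then exposed to OA 15 nM plus compound 1 μM for 18 h; phosphatase activity by pNPP method, normalized to untreated control; mean ± SEM, at least 4 independent experiments.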

SH-SY5Y [5] = assay: Activation of PP2A in human SH-SY5Y cells assessed as restoration of cytostatin-induced phosphatase activity inhibition at 1 uM preincubated with compound for 24 hrs followed by okadaic acid addition and measured after 18 hrs by pNPP method; type: cell-based; conditions: filed as activator, time 42.0 hrs, in the assay text read “followed by cytostatin addition” for “followed by okadaic acid addition”
Outline: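 Cells were SH-SY5Y (70000/well), preincubated 24 h with compound, then given cytostatin 2 μM plus compound 1 μM for 18 h; pNPP-measured phosphatase activity normalized to untreated control; mean ± SEM, at least 3 independent experiments.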

[6] = biological target: Microtubule-associated protein tau (Homo sapiens) (UniProt P10636); assay: Inhibition of okadaic-acid induced tau hyperphosphorylation at Ser202/Thr205 residues in human SH-SY5Y cells at 0.1 uM preincubated with compound for 24 hrs followed by okadaic acid addition and measured after 20 hrs by Western blot analysis; type: cell-based; conditions: time 44.0 hrs
Outline: (§1)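 After 24 h preincubation with compound 0.1 μM, SH-SY5Y cells incubated 20 h with OA 20 nM plus compound; western blot for pTau (Ser202/Thr205) and pGSK-3β (Ser9); mean ± SEM of at least 3 independent experiments.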

[7] = biological target: Glycogen synthase kinase-3 beta (Homo sapiens) (UniProt P49841); assay: Inhibition of okadaic-acid induced GSK-3beta hyperphosphorylation at Ser9 residue in human SH-SY5Y cells at 0.1 uM preincubated with compound for 24 hrs followed by okadaic acid addition and measured after 20 hrs by Western blot analysis; type: cell-based; conditions: time 44.0 hrs; outline: as §1
[8] = Permeability of the compound in porcine brain by spectrophotometry based PAMPA-BBB assay; conditions: pig
HEK293T [9] = assay: Activation of GFP-tagged PP2A-B55alpha (unknown origin) transfected in HEK293T cells using K-R-pT-I-R-R peptide as substrate assessed as recovery of OA-induced PP2A inhibition by measuring increase in substrate phospho hydrolysis at 1 uM measured at 15 to 30 mins by Malachite green method; type: cell-based; conditions: Homo sapiens, filed as activator, time 15-30 min
HEK293T [10] = assay: Activation of GFP-tagged PP2A-B56alpha (unknown origin) transfected in HEK293T cells using K-R-pT-I-R-R peptide as substrate assessed as recovery of OA-induced PP2A inhibition by measuring increase in substrate phospho hydrolysis at 1 uM measured at 15 to 30 mins by Malachite green method; type: cell-based; conditions: Homo sapiens, filed as activator, time 15-30 min
Mus musculus = assay: Cognitive enhancing effect in LPS-induced mouse model of cognitive impairment assessed as fold change in time exploring the new object at 10 mg/ml, ip by object recognition test; type: functional
Outline: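 Mice injected i.p. with LPS 1 mg/mL and co-injected i.p. with compound 10 mg/mL; object recognition test: day 1 arena familiarization, day 2 two identical objects, day 3 one replaced by an object differing in shape and size; exploration recorded 10 min; new vs old object exploration time compared; mean ± SEM.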

Microtubule-associated protein tau (Homo sapiens), sequence (P10636 whole entry): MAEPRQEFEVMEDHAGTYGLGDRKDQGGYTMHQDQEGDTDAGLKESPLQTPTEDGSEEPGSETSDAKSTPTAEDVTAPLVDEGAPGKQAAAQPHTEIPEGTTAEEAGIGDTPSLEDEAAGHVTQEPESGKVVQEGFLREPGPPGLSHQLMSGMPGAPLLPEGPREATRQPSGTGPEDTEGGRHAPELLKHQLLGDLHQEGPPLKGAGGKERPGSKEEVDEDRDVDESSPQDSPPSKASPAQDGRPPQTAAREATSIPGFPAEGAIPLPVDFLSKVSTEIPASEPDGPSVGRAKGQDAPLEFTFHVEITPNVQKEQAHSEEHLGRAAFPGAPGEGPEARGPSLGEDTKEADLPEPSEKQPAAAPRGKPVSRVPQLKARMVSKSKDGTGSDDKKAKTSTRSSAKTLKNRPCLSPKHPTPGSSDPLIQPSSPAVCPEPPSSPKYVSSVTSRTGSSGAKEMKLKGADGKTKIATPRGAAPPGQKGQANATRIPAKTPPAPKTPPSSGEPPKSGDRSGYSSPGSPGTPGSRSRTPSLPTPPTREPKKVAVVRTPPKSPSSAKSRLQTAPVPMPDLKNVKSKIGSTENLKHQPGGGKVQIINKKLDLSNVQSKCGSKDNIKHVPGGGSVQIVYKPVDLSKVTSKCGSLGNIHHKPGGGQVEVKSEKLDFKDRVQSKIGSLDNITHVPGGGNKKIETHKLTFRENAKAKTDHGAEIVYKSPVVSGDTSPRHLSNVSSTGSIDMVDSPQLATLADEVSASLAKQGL
Glycogen synthase kinase-3 beta (Homo sapiens), sequence (P49841 whole entry, looked up): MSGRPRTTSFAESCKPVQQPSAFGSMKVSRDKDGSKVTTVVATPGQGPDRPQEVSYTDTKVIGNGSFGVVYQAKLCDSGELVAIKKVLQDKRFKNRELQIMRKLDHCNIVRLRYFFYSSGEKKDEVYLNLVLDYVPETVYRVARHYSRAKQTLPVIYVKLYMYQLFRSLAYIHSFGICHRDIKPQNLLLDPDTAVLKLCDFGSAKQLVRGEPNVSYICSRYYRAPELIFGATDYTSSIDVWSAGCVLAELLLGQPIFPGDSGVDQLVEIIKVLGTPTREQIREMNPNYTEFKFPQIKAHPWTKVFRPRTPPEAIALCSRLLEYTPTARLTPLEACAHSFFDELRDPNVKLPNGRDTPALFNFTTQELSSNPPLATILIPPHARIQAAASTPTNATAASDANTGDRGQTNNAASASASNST

C=CC[C@@H]1C=C[C@@H]2OC(C)(C)OC[C@H]2O1
Activity (SH-SY5Y [1]): 50% | Activity (SH-SY5Y [2]): 50% | Activity (Cortical neurone): 8% | Activity (SH-SY5Y [3]): 63%

OC[C@H](O)C[C@@H]1C=C[C@@H]2OC(c3ccccc3)OC[C@H]2O1 (some centres not stated)
Activity (SH-SY5Y [4]; filed as activator): Active | Activity (SH-SY5Y [5]): Active | Activity (SH-SY5Y [1]): 40% | Activity (SH-SY5Y [2]): 21% | Activity (Cortical neurone): 29% | Activity (SH-SY5Y [3]): 10%

OCCC[C@@H]1C=C[C@@H]2OC(c3ccccc3)OC[C@H]2O1 (some centres not stated)
Activity (SH-SY5Y [1]): 82% | Activity (SH-SY5Y [2]): 52% | Activity (Cortical neurone): 12% | Activity (SH-SY5Y [3]): 29%

CC12CC3CC(C)(C1)CC(N)(C3)C2 [MEMANTINE]
Activity (SH-SY5Y [1]): 60% | Activity (SH-SY5Y [2]): 57% | Activity (Cortical neurone): 22%

O=C(OCCC[C@@H]1C=C[C@H](O)[C@@H](CO)O1)c1ccccc1
Activity (SH-SY5Y [4]): inactive | Activity (SH-SY5Y [1]): 20% | Activity (SH-SY5Y [2]): 1% | Activity (Cortical neurone): 17% | Activity (SH-SY5Y [3]): 3%

COc1ccc2[nH]cc(CCNC(C)=O)c2c1 [MELATONIN]
Activity (SH-SY5Y [3]): 28%

C=CC[C@@H]1C=C[C@H](OC(C)=O)[C@@H](COC(C)=O)O1
Activity (SH-SY5Y [1]): 84% | Activity (SH-SY5Y [2]): 47% | Activity (Cortical neurone): 19% | Activity (SH-SY5Y [3]): 23%

OC[C@@H](O)C[C@@H]1C=C[C@@H]2OC(c3ccccc3)OC[C@H]2O1 (some centres not stated)
Activity (SH-SY5Y [5]): Active | Activity (SH-SY5Y [1]): 73% | Activity (SH-SY5Y [2]): 54% | Activity (Cortical neurone): 13% | Activity (SH-SY5Y [3]): 27%

CC1(C)OC[C@H]2O[C@H](C[C@@H](O)CO)C=C[C@@H]2O1
Activity (SH-SY5Y [5]): Active | Activity (SH-SY5Y [1]): 45% | Activity (SH-SY5Y [2]): 56% | Activity (Cortical neurone): 15% | Activity (SH-SY5Y [3]): 24%

C=CC[C@@H]1C=C[C@@H]2OC(c3ccccc3)OC[C@H]2O1 (some centres not stated)
Activity (SH-SY5Y [1]): 80% | Activity (SH-SY5Y [2]): 49% | Activity (Cortical neurone): 15% | Activity (SH-SY5Y [3]): 26%

CC1(C)OC[C@H]2O[C@H](CCCOC(=O)c3ccccc3)C=C[C@@H]2O1
Activity (SH-SY5Y [4]): inactive | Activity (SH-SY5Y [1]): 69% | Activity (SH-SY5Y [2]): 37% | Activity (Cortical neurone): 17% | Activity (SH-SY5Y [3]): 15%

O=C(OCCC[C@@H]1C=C[C@@H]2OC(c3ccccc3)OC[C@H]2O1)c1ccccc1 (some centres not stated)
Activity (SH-SY5Y [4]): inactive | Activity (SH-SY5Y [1]): 72% | Activity (SH-SY5Y [2]): 47% | Activity (Cortical neurone): 8% | Activity (SH-SY5Y [3]): 7%

C=CC[C@@H]1C=C[C@H](O)[C@@H](CO)O1
Activity (SH-SY5Y [5]): Active | Activity (SH-SY5Y [1]): 72% | Activity (SH-SY5Y [2]): 45% | Activity (Cortical neurone): 15% | Activity (SH-SY5Y [3]): 30%

CC1(C)OC[C@H]2O[C@H](CCCO)C=C[C@@H]2O1
Activity (SH-SY5Y [1]): 81% | Activity (SH-SY5Y [2]): 45% | Activity (Cortical neurone): 6% | Activity (SH-SY5Y [3]): 5%

CC1(C)OC[C@H]2O[C@H](C[C@H](O)CO)C=C[C@@H]2O1
Activity (SH-SY5Y [4]; filed as activator): Active | Activity (SH-SY5Y [5]): Active | Activity (SH-SY5Y [1]): 72% | Activity (SH-SY5Y [2]): 64% | Activity (Cortical neurone): 20% | inhibition [6]: Active | inhibition [7]: Active | permeability [8]: Permeable | Activity (HEK293T [9]): Active | Activity (HEK293T [10]): Active | fold change (FC) (Mus musculus): 2.4 | Activity (SH-SY5Y [3]): 16%
